Our source for the Activity and Survival values is ChEMBL document CHEMBL3244096, “Modifications of primaquine as antimalarials. 1. 5-Phenoxy derivatives of primaquine” (J Med Chem, 1977).

The test system of data set [1] is Plasmodium cynomolgi. Kind of data set: Antimalarial activity against sporozoite stage of Plasmodium cynomolgi infected in rhesus monkey assessed as radical curative activity at 1 mg/kg measured for 90 days. Also noted: dose 1 mg/kg. It counts as functional, organism-based. In a few lines:
(§1)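 Rhesus monkeys infected by sporozoite inoculation of Plasmodium cynomolgi and dosed at the mg/kg levels given. Results are recorded as cures per number of animals, or as the day of relapse. An animal with no relapse within 90 days is counted as cured.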

Data set [2] has as its system Plasmodium cynomolgi. Description: Antimalarial activity against sporozoite stage of Plasmodium cynomolgi infected in rhesus monkey assessed as radical curative activity at 10 mg/kg measured for 90 days. It counts as functional, organism-based. More on the design: dose 10 mg/kg. In a few lines: as §1
The subject of data set [3] is Plasmodium cynomolgi. Kind of data set: Antimalarial activity against sporozoite stage of Plasmodium cynomolgi infected in rhesus monkey assessed as radical curative activity at 0.75 mg/kg measured for 90 days. It counts as functional, organism-based. Also noted: dose 0.75 mg/kg. In a few lines:
as §1

Data set [4] deals with Plasmodium cynomolgi. Kind of data set: Antimalarial activity against sporozoite stage of Plasmodium cynomolgi infected in rhesus monkey assessed as radical curative activity at 0.5 mg/kg measured for 90 days. It counts as functional, organism-based. More on the design: dose 0.5 mg/kg. The procedure, abridged: as §1
The test system of data set [5] is Plasmodium cynomolgi. Description: Antimalarial activity against sporozoite stage of Plasmodium cynomolgi infected in rhesus monkey assessed as radical curative activity at 0.125 mg/kg measured for 90 days. It counts as functional, organism-based. Also noted: dose 0.125 mg/kg. In a few lines:
as §1

Data set [6] relates to Plasmodium cynomolgi. Kind of data set: Antimalarial activity against sporozoite stage of Plasmodium cynomolgi infected in rhesus monkey assessed as radical curative activity at 0.25 mg/kg measured for 90 days. It counts as functional, organism-based. More on the design: dose 0.25 mg/kg. In a few lines: as §1
For data set [7], the system named is Plasmodium berghei. Description: Antimalarial activity against blood schizont stage of Plasmodium berghei infected in mouse assessed as mean survival days of host at 40 mg/kg (reference value: 6.1 days). It counts as functional.
Data set [8] deals with Plasmodium berghei. Kind of data set: Antimalarial activity against blood schizont stage of Plasmodium berghei infected in mouse assessed as mean survival days of host at 160 mg/kg (reference value: 6.1 days). It counts as functional.
Data set [9] concerns Plasmodium berghei. Description: Antimalarial activity against blood schizont stage of Plasmodium berghei infected in mouse assessed as complete disease cure at 640 mg/kg measured 60 days post infection infection. It counts as functional, organism-based. More on the design: dose 640 mg/kg. In a few lines: (§2)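 Mice infected with blood-stage Plasmodium berghei, five animals per group, following the Osdene et al. method. Cures are the number of mice alive 60 days after infection. Deaths before day 6 are scored as toxic. Activity is read as the increase in mean survival time over untreated controls, and a group counts as active when its MST exceeds twice the control MST.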

Data set [10] deals with Plasmodium berghei. Kind of data set: Antimalarial activity against blood schizont stage of Plasmodium berghei infected in mouse assessed as mean survival days of host at 80 mg/kg (reference value: 6.1 days). It counts as functional.
In data set [11] the test system is Plasmodium berghei. Kind of data set: Antimalarial activity against blood schizont stage of Plasmodium berghei infected in mouse assessed as complete disease cure at 320 mg/kg measured 60 days post infection infection. It counts as functional, organism-based. Also noted: dose 320 mg/kg. The procedure, abridged:
as §2

Data set [12] has as its system Plasmodium berghei. Description: Antimalarial activity against blood schizont stage of Plasmodium berghei infected in mouse assessed as mean survival days of host at 20 mg/kg (reference value: 6.1 days). It counts as functional.
The test system of data set [13] is Mus musculus. Kind of data set: Toxicity in mouse infected with blood schizont stage of Plasmodium berghei assessed as mortality at 320 mg/kg measured prior to 6th day. Also noted: dose 320 mg/kg. The note with it: in vivo. It counts as organism-based. The procedure, abridged:
(§3)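 In P. berghei-infected mice, five per group, deaths occurring before day 6 after infection are recorded as drug-toxic deaths.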

Data set [14] relates to Mus musculus. Description: Toxicity in mouse infected with blood schizont stage of Plasmodium berghei assessed as mortality at 160 mg/kg measured prior to 6th day. It counts as organism-based. Also noted: dose 160 mg/kg. The settings on record: in vivo. In a few lines:
as §3

In data set [15] the test system is Mus musculus. Description: Toxicity in mouse infected with blood schizont stage of Plasmodium berghei assessed as mortality at 640 mg/kg measured prior to 6th day. The note with it: in vivo. More on the design: dose 640 mg/kg. It counts as organism-based. In a few lines:
as §3

Data set [16] relates to Plasmodium berghei. Description: Antimalarial activity against blood schizont stage of Plasmodium berghei infected in mouse assessed as mean survival days of host at 320 mg/kg (reference value: 6.1 days). It counts as functional.
Data set [17] relates to Plasmodium berghei. Kind of data set: Antimalarial activity against blood schizont stage of Plasmodium berghei infected in mouse assessed as mean survival days of host at 640 mg/kg (reference value: 6.1 days). It counts as functional.

Each structure is given as a SMILES string. The source made the active and inactive calls.

Consider `COc1cc(NC(C)CCCN)c2ncccc2c1Oc1ccc(NC(C)=O)cc1` (configuration not stated), for which the outcome in the data set on Plasmodium cynomolgi [1], with Plasmodium cynomolgi [2], in the data set with Plasmodium cynomolgi [3], with Plasmodium cynomolgi [4], in the data set on Plasmodium cynomolgi [5] and in the data set with Plasmodium cynomolgi [6] was inactive.
For the compound `COc1cc(NC(C)CCCN)c2ncccc2c1Oc1ccc(F)cc1.O.O=C(O)CC(O)(CC(=O)O)C(=O)O` (configuration not stated), the Survival with Plasmodium berghei [7] was 5.7 days; in the data set on Plasmodium berghei [8], 8.9 days; in the data set with Plasmodium berghei [10], 7.5 days; with Plasmodium berghei [12], 2.1 days. Further, the outcome in the data set with Plasmodium cynomolgi [4] and with Plasmodium cynomolgi [5] was inactive. Besides, the result with Plasmodium berghei [9] and with Plasmodium berghei [11] was Active.
`COc1cc(NC(C)CCCN)c2ncccc2c1` (configuration not stated) [PRIMAQUINE]: the Survival came to 5 days in the data set with Plasmodium berghei [7], 9.4 days in the data set with Plasmodium berghei [10] and 4 days with Plasmodium berghei [12]. Moreover, the result in the data set on Plasmodium cynomolgi [3] was Active. For the same compound, the Activity result in the data set on Mus musculus [13], with Mus musculus [14] and with Mus musculus [15] was “Toxic” throughout. The outcome in the data set on Plasmodium cynomolgi [6] was inactive.
For `COc1cc(NC(C)CCCN)c2ncccc2c1Oc1ccccc1.O.O=P(O)(O)O` (configuration not stated), the Survival with Plasmodium berghei [16] was found to be 7.5 days; with Plasmodium berghei [7], 1.5 days; with Plasmodium berghei [8], 5.1 days; with Plasmodium berghei [10] it was 1.7 days; in the data set with Plasmodium berghei [17], 9.9 days; in the data set on Plasmodium berghei [12], 0.3 days.
Consider `COc1cc(NC(C)CCCN)c2ncccc2c1Oc1ccc(Cl)cc1` (configuration not stated), for which the Survival turned out to be 8.1 days with Plasmodium berghei [16]; 4.7 days with Plasmodium berghei [7]; 7.1 days in the data set with Plasmodium berghei [8]; 5.5 days in the data set on Plasmodium berghei [10]; 0.7 days with Plasmodium berghei [12]. Besides, the result in the data set on Plasmodium cynomolgi [1], in the data set on Plasmodium cynomolgi [2] and with Plasmodium cynomolgi [4] was Active. In the data set with Plasmodium cynomolgi [6], the result was inactive.
